This is an account of results in ChEMBL document CHEMBL4041521, “3-Aroylindoles display antitumor activity in vitro and in vivo: Effects of N1-substituents on biological activity” (Eur J Med Chem, 2017).

This test concerns RPMI-8226. The test can be described thus: Antitumor activity against human RPMI8226 cells xenografted in athymic nude mouse assessed as tumor growth inhibition at 50 mg/kg, ip qd measured twice per week relative to control. The format is functional. The following applies: RPMI-8226, ip, read-out: TGI. In outline: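 Male athymic nude mice (5–6 wk) implanted s.c. with 1 × 10⁷ RPMI-8226 myeloma cells; randomized by tumor size at ~150–350 mm³. Daily i.p. injection, vehicle 5% DMSO + 5% Cremophor in D5W. Tumor volume by calipers twice weekly as (length × width²)/2; %TGI derived from treated vs control volume ratios at time t and time 0.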
On the technique in general: In xenograft studies the graft and the host belong to different species.

Consider `COc1ccc2c(C(=O)c3cc(OC)c(OC)c(OC)c3)cn(Cc3ccc(C(=O)NO)cc3)c2c1`, for which the inhibition in vivo at 50 mg/kg worked out at 35.8%.
